Assay results reported in ChEMBL document CHEMBL1136985, “New pyridinone derivatives as potent HIV-1 nonnucleoside reverse transcriptase inhibitors” (J Med Chem, 2009).

Tests used:
[1] = system: Human immunodeficiency virus 1; experiment: Antiviral activity against HIV1 NL4-3 with K103N/L100I double mutant in human TZM-b1 cells assessed as beta-galactosidase activity after 48 hrs by single round replication assay; format: functional, organism-based; conditions: Human immunodeficiency virus 1, NL4-3, TZM-b1, 48 h
How it was run: (§1)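 TZM-bl cells (DMEM, 5% heat-inactivated FBS) plated at 5000 cells/well and grown 48 h. Medium replaced with compound at 0.00128–4 µM. After 4 h, cells infected with NL4-3-derived RT-mutant virus equal to 100 ng p24. Virus stocks came from HEK293 cells transfected with sequence-verified mutant clones. At 48 h, cells lysed in PBS/0.1% NP-40/5 mM MgCl2 and β-galactosidase read with CPRG. EC50 taken from dose-response curves.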

[2] = system: Human immunodeficiency virus 1; experiment: Antiviral activity against HIV1 NL4-3 with V108I mutant in human TZM-b1 cells assessed as beta-galactosidase activity after 48 hrs by single round replication assay; format: functional, organism-based; conditions: Human immunodeficiency virus 1, NL4-3, TZM-b1, 48 h; how it was run: as §1
[3] = system: Human immunodeficiency virus 1; experiment: Antiviral activity against HIV1 NL4-3 with L100I mutant in human TZM-b1 cells assessed as beta-galactosidase activity after 48 hrs by single round replication assay; format: functional, organism-based; conditions: Human immunodeficiency virus 1, NL4-3, TZM-b1, 48 h; how it was run: as §1
[4] = system: Human immunodeficiency virus 1; experiment: Antiviral activity against HIV1 NL4-3 with K103N mutant in human TZM-b1 cells assessed as beta-galactosidase activity after 48 hrs by single round replication assay; format: functional, organism-based; conditions: Human immunodeficiency virus 1, NL4-3, TZM-b1, 48 h; how it was run: as §1
[5] = system: Human immunodeficiency virus 1; experiment: Antiviral activity against HIV1 NL4-3 with Y181C mutant in human TZM-b1 cells assessed as beta-galactosidase activity after 48 hrs by single round replication assay; format: functional, organism-based; conditions: Human immunodeficiency virus 1, NL4-3, TZM-b1, 48 h; how it was run: as §1
[6] = system: Human immunodeficiency virus 1; experiment: Antiviral activity against wild type HIV1 NL4-3 in human TZM-b1 cells assessed as beta-galactosidase activity after 48 hrs; format: functional, organism-based; conditions: Human immunodeficiency virus 1, NL4-3, TZM-b1, 48 h
How it was run: (§2)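 Cells plated at 5000/well, incubated 48 h, then medium replaced with compound (0.00128 to 4 µM). Infection 4 h later with cell-free NL4-3 virus equivalent to 100 ng p24. At 48 h postinfection cells lysed in PBS with 0.1% NP-40 and 5 mM MgCl2. β-Galactosidase read with chlorophenol red β-D-galactopyranoside. EC50 taken from dose-response curves.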

[7] = system: Human immunodeficiency virus 1; experiment: Antiviral activity against HIV1 NL4-3 with L100I/V108I double mutant in human TZM-b1 cells assessed as beta-galactosidase activity after 48 hrs by single round replication assay; format: functional, organism-based; conditions: Human immunodeficiency virus 1, NL4-3, TZM-b1, 48 h; how it was run: as §1
[8] = system: Human immunodeficiency virus 1; experiment: Antiviral activity against HIV1 NL4-3 in human TZM-b1 cells assessed as beta-galactosidase activity after 48 hrs by single round replication assay; conditions: Human immunodeficiency virus 1, NL4-3, TZM-b1, 48 h
[9] = system: Human immunodeficiency virus 1; experiment: Antiviral activity against HIV1 NL4-3 with K103N/V108I double mutant in human TZM-b1 cells assessed as beta-galactosidase activity after 48 hrs by single round replication assay; conditions: Human immunodeficiency virus 1, NL4-3, TZM-b1, 48 h
[10] = system: Human immunodeficiency virus 1; experiment: Antiviral activity against wild type HIV1 NL4-3 in human HeLaP4 cells assessed as beta-galactosidase activity after 48 hrs; format: functional, organism-based; how it was run: as §2
[11] = Selectivity index, ratio of CC50 for human TZM-b1 cells to EC50 for HIV1 NL4-3; format: toxicity, cell-based; conditions: read-out: Ratio CC50/EC50
How it was run: (§3)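 Viability by WST-1 absorbance at 570 nm relative to drug-free control. Divided by EC50 from the 48 h β-galactosidase infection assay with NL4-3 in the same cell type.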

[12] = system: Human immunodeficiency virus 1; experiment: Antiviral activity against HIV1 NL4-3 with K103N/Y181C double mutant in human TZM-b1 cells assessed as beta-galactosidase activity after 48 hrs by single round replication assay; conditions: Human immunodeficiency virus 1, NL4-3, TZM-b1, 48 h
[13] = biological target: Human immunodeficiency virus type 1 reverse transcriptase (Human immunodeficiency virus 1) (UniProt Q72547); experiment: Inhibition of recombinant HIV1 reverse transcriptase assessed as residual activity at 10 uM by […] incorporation assay relative to control
How it was run: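 Recombinant HIV-1 RT, compound at 10 µM final (from DMSO). Incubated 10 min at 37 °C, then collected on DEAE filters and washed. Counted by phosphorimager; activity expressed relative to uninhibited RT.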

[14] = Selectivity index, ratio of CC50 for human HeLaP4 cells to EC50 for HIV1 NL4-3; format: toxicity, cell-based; conditions: read-out: Ratio CC50/EC50; how it was run: as §3
[15] = system: Human immunodeficiency virus 1; experiment: Antiviral activity against HIV1 NL4-3 with Y181C mutant in human HeLaP4 cells assessed as beta-galactosidase activity after 48 hrs by single round replication assay; format: functional, organism-based; conditions: Human immunodeficiency virus 1, NL4-3, HeLaP4, 48 h
[16] = system: Human immunodeficiency virus 1; experiment: Antiviral activity against HIV1 NL4-3 with double K103N/L100I mutant in human MT4 cells assessed as inhibition of virus-induced cytopathicity after 5 days by multiple round replication assay; format: functional, organism-based; conditions: Human immunodeficiency virus 1, NL4-3, MT4, 120 h
How it was run: (§4)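 MT-4 human T-cells, cultured in RPMI 1640 with 10% heat-inactivated FBS at 37 °C, 5% CO2, infected with HIV-1 NL4-3-derived mutant strains, then exposed to a range of compound concentrations. After 5 days, viability of infected and mock-infected cells read by WST-1 tetrazolium cleavage.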

[17] = system: Human immunodeficiency virus 1; experiment: Antiviral activity against HIV1 NL4-3 with L100I mutant in human MT4 cells assessed as inhibition of virus-induced cytopathicity after 5 days by multiple round replication assay; format: functional, organism-based; conditions: Human immunodeficiency virus 1, NL4-3, MT4, 120 h; how it was run: as §4
[18] = system: Human immunodeficiency virus 1; experiment: Antiviral activity against HIV1 NL4-3 with K103N mutant in human MT4 cells assessed as inhibition of virus-induced cytopathicity after 5 days by multiple round replication assay; format: functional, organism-based; conditions: Human immunodeficiency virus 1, NL4-3, MT4, 120 h; how it was run: as §4
[19] = system: Human immunodeficiency virus 1; experiment: Antiviral activity against HIV1 NL4-3 with Y181C mutant in human MT4 cells assessed as inhibition of virus-induced cytopathicity after 5 days by multiple round replication assay; format: functional, organism-based; conditions: Human immunodeficiency virus 1, NL4-3, MT4, 120 h; how it was run: as §4
[20] = Human immunodeficiency virus 1, NL4-3, HeLaP4, 48 h

Structure (SMILES)	EC50 [1] [nM]	EC50 [2] [nM]	EC50 [3] [nM]	EC50 [4] [nM]	EC50 [5] [nM]	EC50 [6] [nM]	EC50 [7] [nM]	EC50 [8] [nM]	EC50 [9] [nM]	selectivity ratio [11]	also measured
Cc1ccnc2c1NC(=O)c1cccnc1N2C1CC1 [NEVIRAPINE]	> 10000	792	252	3300	> 10000	39	> 10000	> 10000	> 10000	–	–
CCOC(=O)c1c(OC2CC(C)CC(C)C2)c(CC)c(C)[nH]c1=O (stereo in doubt; 10B)	–	–	–	–	–	–	–	–	–	–	EC50 [10, 20]: 85 nM
CCc1c(C)[nH]c(=O)c(C)c1O[C@@H]1C[C@H](C)C[C@H](C)C1	1400	121	203	142	893	2	833	> 10000	5100	40000	EC50 [12]: 1200 nM
CCOC(=O)c1c(OC2CCCCCC2)c(CC)c(C)[nH]c1=O	–	–	–	–	–	390	–	–	–	205	Activity [13]: 34.6%
CCOC(=O)c1c(OC2CC(C)CC(C)C2)c(CC)c(C)[nH]c1=O (stereo in doubt; 10)	–	–	–	–	–	–	–	–	–	–	EC50 ([10]; helap4): 43 nM
CCc1c(C)[nH]c(=O)c(Br)c1O[C@@H]1C[C@H](C)C[C@H](C)C1	68	1	–	9	138	< 1	38	6300	780	> 28000	EC50 [12]: 523 nM
CCc1c(C)[nH]c(=O)c([N+](=O)[O-])c1O[C@@H]1C[C@H](C)C[C@H](C)C1	> 10000	2	9	177	279	< 1	8300	> 10000	> 10000	> 37000	–
CCOC(=O)c1c(S[C@@H]2C[C@H](C)C[C@H](C)C2)c(CC)c(C)[nH]c1=O	–	–	–	–	–	116	–	–	–	862	–
CCc1c(C)[nH]c(=O)c(CO)c1O[C@@H]1C[C@H](C)C[C@H](C)C1	–	–	–	–	–	121	–	–	–	> 826	–
CCOC(=O)c1c(OC2CCCC(C)C2)c(CC)c(C)[nH]c1=O (configuration not stated)	–	–	–	–	–	–	–	–	–	–	selectivity ratio [14]: 192; EC50 [10, 20]: 520 nM
CCOC(=O)c1c(O[C@@H]2C[C@H](C)C[C@H](C)C2)c(CC)c(C)[nH]c1=O	–	5900	2200	> 10000	–	–	–	> 10000	–	–	EC50 [15]: 2000 nM; selectivity ratio [14]: 1780; EC50 [10, 20]: 36 nM
O=C1Nc2ccc(Cl)cc2[C@@](C#CC2CC2)(C(F)(F)F)O1 [EFAVIRENZ]	3700	–	17	31	–	< 1	14	235	34	–	EC50 [16]: > 10000 nM; EC50 [17]: 167 nM; EC50 [18]: 320 nM; EC50 [19]: 4 nM; EC50 [12]: 525 nM
CCc1c(C)[nH]c(=O)c(CN=[N+]=[N-])c1O[C@@H]1C[C@H](C)C[C@H](C)C1	828	11	34	74	206	< 1	107	> 10000	4400	> 54000	EC50 [12]: 689 nM
CCc1c(C)[nH]c(=O)c(C(=O)O)c1OC1CCCCC1	–	–	–	–	–	–	–	–	–	–	EC50 [10, 20]: > 10000 nM
